Test results from BindingDB's records for doi:10.1021/jm0504454 (Sapienza University of Rome, 2005).

biological target: RNA-directed RNA polymerase (UniProt O39930); test: Inhibitory concentration against NS5B HCV polymerase using [alpha-32P]UTP as radioligand (30 degree C for 2 h, at pH 7.5 with Tris-HCl buffer)
Method in brief: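 Recombinant HCV RdRp (1 nM) in 20 mM Tris-HCl pH 7.5, 5 mM MgCl2, 1 mM DTT, 1 mM EDTA, RNase inhibitor, 50 µg/mL actinomycin D, 10 µg/mL RNA template, 0.5 mM ATP/CTP/GTP, [α-32P]UTP, limiting nucleotide 10 µM. 30 °C, 2 h; proteinase K stop, extraction, urea-PAGE, phosphorimaging. IC50s rescaled by a reference inhibitor's measured/literature IC50 ratio.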

Chain of RNA-directed RNA polymerase (O39930 whole entry): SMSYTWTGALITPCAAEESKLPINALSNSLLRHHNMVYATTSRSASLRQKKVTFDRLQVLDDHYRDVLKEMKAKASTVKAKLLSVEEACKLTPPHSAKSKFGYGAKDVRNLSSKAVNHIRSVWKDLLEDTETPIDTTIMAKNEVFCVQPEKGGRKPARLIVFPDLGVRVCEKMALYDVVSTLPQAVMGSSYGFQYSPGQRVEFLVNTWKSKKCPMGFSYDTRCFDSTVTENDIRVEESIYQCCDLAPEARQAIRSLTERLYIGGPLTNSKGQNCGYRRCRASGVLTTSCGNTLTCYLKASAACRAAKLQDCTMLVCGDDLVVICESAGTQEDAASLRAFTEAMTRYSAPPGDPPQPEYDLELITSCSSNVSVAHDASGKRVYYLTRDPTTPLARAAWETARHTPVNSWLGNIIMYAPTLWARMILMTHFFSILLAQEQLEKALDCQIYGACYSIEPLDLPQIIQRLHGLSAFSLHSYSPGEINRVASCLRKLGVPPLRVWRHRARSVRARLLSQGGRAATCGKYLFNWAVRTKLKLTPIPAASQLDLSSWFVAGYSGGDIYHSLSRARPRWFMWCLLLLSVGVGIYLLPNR

IC50 [µM] | SMILES
50 | O=C(O)C(=O)CC(=O)c1ccco1
28 | Cc1ccc(Cn2cccc2C=CC(=O)CC(=O)C(=O)O)cc1
16 | COc1ccc(Cn2cccc2C=CC(=O)CC(=O)C(=O)O)cc1
28 | O=C(O)C(=O)CC(=O)c1cccc(-c2ccccc2)c1
19 | O=C(O)C(=O)CC(=O)c1cccc(Oc2ccccc2)c1
13 | O=C(O)C(=O)CC(=O)c1cccn1Cc1ccc2ccccc2c1 [(Z)-2-Hydroxy-4-(1-naphthalen-2-ylmethyl-1H-pyrrol-2-yl)-4-oxo-but-2-enoic acid]
13 | O=C(O)C(=O)CC(=O)c1cccn1Cc1ccc(O)cc1 [(Z)-2-Hydroxy-4-[1-(4-hydroxy-benzyl)-1H-pyrrol-2-yl]-4-oxo-but-2-enoic acid]
19 | O=C(O)C(=O)CC(=O)c1cccc(NC(=O)C(=O)O)c1 [(Z)-2-Hydroxy-4-[3-(oxalyl-amino)-phenyl]-4-oxo-but-2-enoic acid]
8.2 | O=C(O)C(=O)CC(=O)c1ccc(N2CCCCC2)s1 [(Z)-2-Hydroxy-4-oxo-4-(5-piperidin-1-yl-thiophen-2-yl)-but-2-enoic acid]
50 | O=C(O)C(=O)CC(=O)c1cccc(OCc2cccc(Oc3ccccc3)c2)c1 [(Z)-2-Hydroxy-4-oxo-4-[3-(3-phenoxy-benzyloxy)-phenyl]-but-2-enoic acid]
8.2 | Cc1cc(C)c(C(=O)CC(=O)C(=O)O)s1 [(Z)-4-(3,5-Dimethyl-thiophen-2-yl)-2-hydroxy-4-oxo-but-2-enoic acid]
13 | N#CCCCCn1cccc1C(=O)CC(=O)C(=O)O [(Z)-4-[1-(4-Cyano-butyl)-1H-pyrrol-2-yl]-2-hydroxy-4-oxo-but-2-enoic acid]
18 | O=C(O)C(=O)CC(=O)c1cc(I)cn1Cc1ccc(F)cc1 [(Z)-4-[1-(4-Fluoro-benzyl)-4-iodo-1H-pyrrol-2-yl]-2-hydroxy-4-oxo-but-2-enoic acid]
18 | O=C(O)C(=O)CC(=O)c1ccsc1Cc1ccc(F)cc1 [(Z)-4-[2-(4-Fluoro-benzyl)-thiophen-3-yl]-2-hydroxy-4-oxo-but-2-enoic acid]
0.1 | N#Cc1cccc(Cl)c1COc1cc(O)cc(C(=O)CC(=O)C(=O)O)c1 [(Z)-4-[3-(2-Chloro-6-cyano-benzyloxy)-5-hydroxy-phenyl]-2-hydroxy-4-oxo-but-2-enoic acid]
50 | O=C(O)C(=O)CC(=O)c1cccc(OCc2ccc(-c3ccccc3)cc2)c1 [(Z)-4-[3-(Biphenyl-4-ylmethoxy)-phenyl]-2-hydroxy-4-oxo-but-2-enoic acid]
18 | O=C(C=Cc1c[nH]c2ccc(Cl)cc12)CC(=O)C(=O)O [(Z)-6-((E)-5-Chloro-1H-indol-3-yl)-2-hydroxy-4-oxo-hexa-2,5-dienoic acid]
18 | O=C(C=Cc1cccn1Cc1cccc(F)c1)CC(=O)C(=O)O [(Z)-6-[1-(3-Fluoro-benzyl)-1H-pyrrol-2-yl]-2-hydroxy-4-oxo-hexa-2,5-dienoic acid]
18 | Cc1ccccc1Cn1cccc1C=CC(=O)CC(=O)C(=O)O [(Z)-6-[1-((E)-obenzyl)-1H-Pyrrol-2-yl]-2-hydroxy-4-oxo-hexa-2,5-dienoic acid]
16 | Cn1cc(C(=O)c2ccc(F)cc2)cc1C=CC(=O)CC(=O)C(=O)O [(Z)-6-[4-(4-Fluoro-benzoyl)-1-methyl-1H-pyrrol-2-yl]-2-hydroxy-4-oxo-hexa-2,5-dienoic acid]
